# eIF4E 4G PPI = eIF4E/eIF4G interaction inhibition in translation initiation; AID 782; TR-FRET eIF4E-eIF4GI(517-606) binding, 2 h; inhibition, % at 21.7 µM; hit rate 0.37% among 220,000; P63073+Q04637
# SUMO HTRF inh = blocks human SUMOylation mediated by UBC9. inhibition, % at 35 µM. P63279. hit rate 0.36% among 290,000. HTRF SUMOylation assay, SAE1/SAE2 + UBC9, in vitro; in the data active = inhibition above about 50%, passing the limit was not always enough
# Target sequence (P63279 whole entry, looked up): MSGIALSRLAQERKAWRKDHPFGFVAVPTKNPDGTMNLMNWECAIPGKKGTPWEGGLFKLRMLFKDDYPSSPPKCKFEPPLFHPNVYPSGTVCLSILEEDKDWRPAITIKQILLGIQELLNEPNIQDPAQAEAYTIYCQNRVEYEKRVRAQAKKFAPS
# 14-3-3 Bad PPI = disrupts binding of bovine 14-3-3 zeta to phospho-Bad peptide. TR-FRET 14-3-3zeta/Dy647-pBad peptide displacement, 1 h. P63103. hit rate 0.71% among 220,000. inhibition, % at 21.7 µM;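 active = inhibition above about 70%, limit read from the data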
# Target sequence (P63103 whole entry, looked up): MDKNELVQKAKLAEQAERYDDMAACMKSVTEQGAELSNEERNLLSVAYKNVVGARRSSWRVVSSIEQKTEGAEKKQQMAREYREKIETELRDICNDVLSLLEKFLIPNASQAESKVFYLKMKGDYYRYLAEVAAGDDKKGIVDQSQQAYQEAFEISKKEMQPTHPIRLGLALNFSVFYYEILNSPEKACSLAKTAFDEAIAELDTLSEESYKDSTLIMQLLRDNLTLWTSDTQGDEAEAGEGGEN
# Tb MetRS inh = Trypanosoma brucei MetRS inhibition. inhibition, % at 11.9 µM. hit rate 0.4% among 360,000. purified T. brucei MetRS, ATP depletion, Kinase-Glo luminescence;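 active = inhibition above a per-plate cutoff of the control wells' mean inhibition plus 3 SD, cut at about 5.5% in these data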
#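 Dosing: 11.9 µM single point; system: parasite MetRS enzyme; technique: luminescence of leftover ATP; times: 15 min enzyme-compound preincubation, 2 h reaction, 10 min detection, 25 °C; replicates: each compound tested once; read-out basis: percent inhibition relative to median high and low control wells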
# p47phox inh = inhibitors of human p47phox binding | P14598 | inhibition, % at 24.7 µM | hit rate 0.53% among 220,000 | p47phox/p22phox peptide binding, fluorescence polarization, 2 h | AID 1274
# p97 ATPase inh = inhibitors of human p97 ATPase; P55072; recombinant p97 ATPase, Kinase-Glo ATP luminescence, 3 h; inhibition, % at 8 µM; hit rate 0.42% among 220,000; AID 1481; in the data active = inhibition above about 15%
# Hits are given with their value; n = inactive; x = no result shown; + = active, no number; ! = not confirmed by another sample; [ ] = another dose, or the depositor's remark. Shown are actives, neighbours in structure and some others; about 1.6% of the full set was active somewhere.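 The calls were made as follows, unless noted: active = inhibition above about 30% (limit read from the data); inactive = the rest.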
SMILES,eIF4E 4G PPI,SUMO HTRF inh,14-3-3 Bad PPI,Tb MetRS inh,p47phox inh,p97 ATPase inh
O=c1cc(-c2ccncc2)oc2c1ccc1ccccc12,x,n,x,n,x,x
c1coc(C2=Nc3cccc4cccc(c34)N2)c1,n,94,n,n,n,n
CCC(=O)NC(c1ccc(OC)c(OC)c1)c1cc(Cl)c2cccnc2c1O (centres undefined),n,n,n,n,40,n
COCCNC(=O)c1c(N)n(CCCn2ccnc2)c2nc3ccccc3nc12,n,87,n,n,n,n
CN(C)c1ccc(C2Nc3ccccc3C(=O)N2NS(C)(=O)=O)cc1 (centres undefined),x,n,x,n,x,x
Cc1cc2nc(C3CCCN(C(=O)NCc4ccccc4)C3)[nH]c2cc1C (centres undefined),n,n,76,n,n,n
CC(C)n1ncc2c(C(=O)N3CCN(Cc4ccc(Br)s4)CC3)cc(C3CC3)nc21,x,x,x,n,x,x
S=C(Nc1ccc2nccnc2c1)N1CCOCC1,n,89,n,n,n,n
COc1ccccc1CNC(=O)C1CC(c2c(Cl)cccc2Cl)=NO1 (centres undefined),n,n,70,n,n,n
Cc1cc(C(=O)N/N=C/c2cc(N=Nc3ccccc3)ccc2O)n[nH]1,n,n,n,n,35,n
CCCCCCCCCCCCCCCCn1cc[n+](C)c1,43,n,95,n,102,n
N#Cc1ccc(/C=N/NC(=S)Nc2ccc(S(=O)(=O)N3CCOCC3)cc2)cc1,n,n,n,n,n,n
CCOC(=O)C1=C[C@@H](C(C)C)N(S(=O)(=O)c2ccc(C)cc2)[C@H]1c1ccc(C(F)(F)F)cc1,x,x,x,n,x,x
Cc1cc2cc(CCNC(=O)c3cccs3)c(=O)[nH]c2cc1C,n,n,n,n,n,n
O=S(=O)(c1cccs1)N1CCN(CC(O)COC2CCCc3ccccc32)CC1 (centres undefined),n,n,79,n,n,n
Cc1cc(CCC(=O)O)c(C)cc1CCC(=O)O,n,n,83,n,n,n
CC(=O)N1CCC(C(=O)N2c3ccccc3N=C(c3ccc4c(c3)OCO4)C2C(=O)Nc2c(C)cccc2C)CC1 (centres undefined),x,x,x,n,x,x
COc1ccc(CN2CCN(C(=O)CC(C)C)CC2)c2ccccc12,n,n,83,n,n,n
COc1ccc(-n2cccc2/C=C2\C(=N)N3N=C(c4ccco4)SC3=NC2=O)cc1,45.8,87.8,82.1,n,n,n
C#CCOCCOCCOCCNc1nc(N2CCN(C(=O)[C@H](CCC(=O)O)n3cc(C(N)Cc4ccc(O)cc4)nn3)CC2)nc(N2CCN(C(=O)[C@H](Cc3cc4ccccc4[nH]3)n3cc(C(N)[C@H](C)CC)nn3)CC2)n1 (some centres undefined),n,n,n,n,n,n
O=c1cc(-c2ccco2)oc2c1ccc1ccccc12,n,n,76.7,n,n,n
O=C1C(=Cc2cccn2-c2ccc(O)cc2)C(=O)c2ccccc21,n,n,84[fluorescence artefact?],n,n,n
CN1CCN(C(CNC(=O)c2ccc(Br)o2)c2ccc(F)cc2)CC1 (centres undefined),x,x,x,n,x,x
NC(=O)c1c(NC(=O)CSc2nnc(-c3ccco3)n2-c2ccccc2)sc2c1CCC2,31[fluorescence artefact?],n,n,n,n,n
COCCn1c(N)c(C(=O)NCC2CCCO2)c2nc3ccccc3nc21 (centres undefined),x,91,x,n,n,n
SMILES,eIF4E 4G PPI,SUMO HTRF inh,14-3-3 Bad PPI,Tb MetRS inh,p47phox inh,p97 ATPase inh
O=C(N=C1c2ccccc2CN1c1cccc(Cl)c1)c1cccnc1,n,n,n,n,n,n
O=C(Nc1nnc([C@@H]2C[C@H](O)[C@@H](CO)O2)s1)Nc1ccccc1F,x,x,x,n,x,x
COc1cccc(CNC(=O)C2CCN(S(=O)(=O)c3ccc(Br)s3)CC2)c1,x,n,x,n,x,x
O=C(O)c1cc(-c2ccco2)nn1-c1ccc(Cl)cc1,31,n,n,n,n,n
C#CCOCCOCCOCCNc1nc(N2CCN(C(=O)[C@H](Cc3cc4ccccc4[nH]3)n3cc([C@@H](N)Cc4ccc(O)cc4)nn3)CC2)nc(N2CCN(C(=O)[C@H](Cc3cc4ccccc4[nH]3)n3cc([C@@H](N)CC(C)C)nn3)CC2)n1,n,n,n,x,73,x
O=C(Cn1nnc(-c2cccs2)n1)NNC(=O)c1ccccc1Cl,n,n,n,n,n,n
COc1ccccc1OCCNC(=O)C1CC(=O)N(c2ccc3c(c2)OCCO3)C1 (centres undefined),x,x,x,n,x,x
Cc1ccc(S(=O)(=O)Nc2cc(C)c(O)cc2C)cc1,n,n,n,n,n,n
COc1cc(C2C(C#N)=C(N)N(c3cccnc3)C3=C2C(=O)CCC3)ccc1O (centres undefined),n,n,n,n,n,n
CC1=[N+](C)c2c(ccc3cccnc23)C1(C)C,n,89.6,n,n,n,n
COc1ccccc1NC(=O)CSc1nnnn1-c1ccc(F)cc1,x,n,x,n,x,x
COC(=O)c1ccc(COC(=O)CNC(=O)c2ccc(C)s2)cc1,x,x,x,n,x,x
CC(NS(=O)(=O)c1ccc(OCC(=O)NCc2ccccn2)cc1)c1ccccc1 (centres undefined),x,n,x,n,x,x
COC(=O)c1ccc2c(=O)[nH]c(COC(=O)c3c(-c4ccccc4)noc3C)nc2c1,x,x,x,n,x,x
C(#CCN1CCOCC1)COC(c1ccccc1)c1ccccc1,n,n,72.2,n,n,n
CCOC(=O)C1CCCN(Cc2ccccc2C)C1 (centres undefined),n,n,75.6,n,n,n
CC12CC3(C)CC(C)(C1)CC(C(=O)NC(=S)N1CCCC1)(C2)C3,31.8,n,n,n,n,n
O=C(O)c1cc(-c2ccco2)nn1-c1cccc(Cl)c1,n,n,n,n,n,n
O=C(CSc1nc2ccccc2n1CCc1ccccc1)c1ccc(O)c(O)c1,62.5,64.6,93.7,n,n,n
O=C(N/N=C/c1ccncc1)c1cccc(NC(=O)c2ccc(Cl)cc2)c1,n,62.0,n,n,n,n
CCOC(=O)CCc1c(C)c2ccc(OCc3cc([N+](=O)[O-])ccc3OC)c(C)c2oc1=O,n,n,n,x,30,n
O=C(Oc1c(Br)cc(C(=S)N2CCOCC2)cc1Br)c1ccc(Cl)cc1,49,n,n,n,n,n
CCOC(=O)[C@]12CCCC=C1N(CCC1=CCCCC1)C(=O)[C@H](CC(=O)NCC1CCCCC1)C2,x,x,x,n,x,x
CSc1ccc(-c2cc(=O)c3ccccc3o2)cc1,n,54,n,n,n,n
Cc1c(C(=O)N2CCCCC2)nn(-c2ccc(Cl)cc2)c(=O)c1C#N,43,n,n,n,n,n
SMILES,eIF4E 4G PPI,SUMO HTRF inh,14-3-3 Bad PPI,Tb MetRS inh,p47phox inh,p97 ATPase inh
O=C(CSc1nc2ccccc2[nH]1)Nc1ccc(F)cc1,n,n,n,17,n,n
CCc1c(-c2cccc(OC)c2)ncn1Cc1cccc(-c2ccccc2)c1,x,x,x,n,x,x
CC1CCN(CCCNC(=O)c2ccc(CS(=O)(=O)Cc3ccccc3F)o2)CC1,n,n,n,n,n,n
CCc1nnc(NCC(=O)N2CCc3ccccc32)s1,x,n,x,n,+,n
Cc1cc(C)c(S(=O)(=O)/N=C2/C=C(Sc3ncn[nH]3)C(=O)c3ccccc32)cc1C,n,90.4,75.9[fluorescence artefact?],n,54.4,n
CC(=O)c1ccc(N2CCN(C(=O)C(=O)c3c(C)[nH]c4ccccc34)CC2)cc1,x,n,x,n,x,x
